Changes are numbered by the printed parent chain.
How the values were obtained:
Details in all cases: stereoisomer not certain
[1] = system: T1, O5AP2 A105T
T1 sequence (whole entry): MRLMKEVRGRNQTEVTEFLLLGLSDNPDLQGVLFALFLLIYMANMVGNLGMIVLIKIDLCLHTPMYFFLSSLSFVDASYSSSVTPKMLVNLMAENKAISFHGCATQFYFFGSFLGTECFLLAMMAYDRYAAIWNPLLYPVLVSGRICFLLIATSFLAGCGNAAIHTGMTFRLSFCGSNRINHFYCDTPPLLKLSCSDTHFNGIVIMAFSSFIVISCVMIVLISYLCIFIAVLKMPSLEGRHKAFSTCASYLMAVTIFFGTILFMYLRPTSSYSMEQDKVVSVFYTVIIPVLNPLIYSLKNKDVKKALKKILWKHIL
How it was run: (§1)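 Whether a receptor–molecule pair is responsive (active) rests on the original authors' judgment that its measured signal was statistically different from baseline. Pairs without that judgment are non-responsive (inactive). Sources used varied assay methods, commonly transient luciferase assays in mammalian cell lines.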

[2] = system: T2, O5AU1
T2 sequence (whole entry): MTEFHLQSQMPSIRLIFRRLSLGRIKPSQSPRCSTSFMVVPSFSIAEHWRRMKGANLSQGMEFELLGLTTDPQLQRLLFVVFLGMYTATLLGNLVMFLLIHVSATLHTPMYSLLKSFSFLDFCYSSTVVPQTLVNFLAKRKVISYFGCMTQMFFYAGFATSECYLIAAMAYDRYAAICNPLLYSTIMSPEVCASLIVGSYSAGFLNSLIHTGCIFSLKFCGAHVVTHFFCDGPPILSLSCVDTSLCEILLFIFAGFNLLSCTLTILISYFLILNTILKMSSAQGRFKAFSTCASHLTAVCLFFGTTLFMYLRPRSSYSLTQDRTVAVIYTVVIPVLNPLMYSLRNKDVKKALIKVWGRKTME
How it was run: as §1

[3] = system: T3, O5H14
T3 sequence (whole entry): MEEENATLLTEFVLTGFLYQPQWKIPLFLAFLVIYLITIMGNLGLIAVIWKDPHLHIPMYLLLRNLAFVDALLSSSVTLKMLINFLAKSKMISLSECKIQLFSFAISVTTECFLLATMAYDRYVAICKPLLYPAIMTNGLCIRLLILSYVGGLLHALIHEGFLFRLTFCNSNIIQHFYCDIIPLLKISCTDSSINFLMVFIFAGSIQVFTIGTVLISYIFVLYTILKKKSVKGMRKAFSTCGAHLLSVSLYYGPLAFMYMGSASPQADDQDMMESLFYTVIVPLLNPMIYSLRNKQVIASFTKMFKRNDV
How it was run: as §1

[4] = system: T4, O5H15 V108I S148T T167S
T4 sequence (whole entry): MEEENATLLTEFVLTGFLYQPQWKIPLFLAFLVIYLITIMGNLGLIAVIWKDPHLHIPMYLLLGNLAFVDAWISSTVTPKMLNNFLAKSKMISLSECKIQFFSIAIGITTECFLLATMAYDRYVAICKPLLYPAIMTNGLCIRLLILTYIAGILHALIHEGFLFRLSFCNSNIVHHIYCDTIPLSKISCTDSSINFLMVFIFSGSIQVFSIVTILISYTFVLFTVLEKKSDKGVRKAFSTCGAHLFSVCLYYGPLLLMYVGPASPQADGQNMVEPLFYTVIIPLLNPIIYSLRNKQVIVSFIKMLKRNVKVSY
How it was run: as §1

[5] = system: T5, O6C65 T222A
T5 sequence (whole entry): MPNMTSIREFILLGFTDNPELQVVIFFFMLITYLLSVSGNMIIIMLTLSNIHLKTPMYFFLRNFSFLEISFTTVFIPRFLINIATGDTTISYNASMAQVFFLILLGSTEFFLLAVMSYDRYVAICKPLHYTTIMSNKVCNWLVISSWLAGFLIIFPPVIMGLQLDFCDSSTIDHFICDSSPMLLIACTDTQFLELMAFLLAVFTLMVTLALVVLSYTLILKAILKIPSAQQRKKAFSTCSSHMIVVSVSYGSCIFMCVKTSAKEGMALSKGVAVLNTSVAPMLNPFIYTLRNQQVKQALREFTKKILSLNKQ
How it was run: as §1

[6] = system: T6, O6C70 L181P
T6 sequence (whole entry): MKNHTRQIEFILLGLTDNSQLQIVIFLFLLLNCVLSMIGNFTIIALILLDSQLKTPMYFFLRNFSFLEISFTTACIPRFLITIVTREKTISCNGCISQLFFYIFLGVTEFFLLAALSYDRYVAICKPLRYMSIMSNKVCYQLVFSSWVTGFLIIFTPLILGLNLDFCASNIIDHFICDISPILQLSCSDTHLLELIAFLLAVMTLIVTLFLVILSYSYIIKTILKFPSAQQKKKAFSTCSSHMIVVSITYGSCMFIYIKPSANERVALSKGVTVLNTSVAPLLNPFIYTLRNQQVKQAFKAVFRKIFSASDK
How it was run: as §1

[7] = system: T7, O7E24 S193F P242S
T7 sequence (whole entry): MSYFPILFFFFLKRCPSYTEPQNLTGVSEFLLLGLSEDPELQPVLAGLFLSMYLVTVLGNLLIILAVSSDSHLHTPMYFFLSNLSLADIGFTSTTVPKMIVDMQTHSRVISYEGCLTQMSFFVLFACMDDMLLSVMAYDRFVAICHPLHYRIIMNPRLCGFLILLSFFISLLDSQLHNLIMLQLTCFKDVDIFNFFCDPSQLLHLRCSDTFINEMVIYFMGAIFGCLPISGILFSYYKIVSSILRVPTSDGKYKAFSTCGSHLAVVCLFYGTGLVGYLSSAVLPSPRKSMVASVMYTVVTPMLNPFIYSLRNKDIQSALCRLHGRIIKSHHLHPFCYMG
How it was run: as §1

[8] = system: T8, O7E24
T8 sequence (whole entry): T7 sequence (whole entry) with F193S
How it was run: as §1

[9] = biological target: T9, OR10A2 (Homo sapiens) (UniProt Q9H208)
T9 sequence (whole entry): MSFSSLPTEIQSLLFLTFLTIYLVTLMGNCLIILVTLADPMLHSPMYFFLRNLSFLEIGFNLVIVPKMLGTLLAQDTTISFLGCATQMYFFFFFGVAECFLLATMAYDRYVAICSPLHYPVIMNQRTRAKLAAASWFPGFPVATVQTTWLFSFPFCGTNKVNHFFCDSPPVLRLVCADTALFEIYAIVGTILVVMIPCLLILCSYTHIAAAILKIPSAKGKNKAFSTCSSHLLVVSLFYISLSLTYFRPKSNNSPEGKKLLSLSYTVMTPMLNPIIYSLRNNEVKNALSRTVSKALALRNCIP
How it was run: as §1

[10] = biological target: T10, OR10A3 (Homo sapiens) (UniProt P58181)
T10 sequence (whole entry): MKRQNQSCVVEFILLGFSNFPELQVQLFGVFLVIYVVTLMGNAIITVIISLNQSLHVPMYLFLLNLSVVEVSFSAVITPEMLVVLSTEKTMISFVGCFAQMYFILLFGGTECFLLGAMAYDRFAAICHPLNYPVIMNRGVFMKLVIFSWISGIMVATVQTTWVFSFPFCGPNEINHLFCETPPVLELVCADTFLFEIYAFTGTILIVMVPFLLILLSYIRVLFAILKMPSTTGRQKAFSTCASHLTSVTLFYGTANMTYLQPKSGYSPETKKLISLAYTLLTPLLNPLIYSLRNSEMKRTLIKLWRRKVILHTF
How it was run: as §1

[11] = biological target: T11, OR10A4 (Homo sapiens) (UniProt Q9H209)
T11 sequence (whole entry): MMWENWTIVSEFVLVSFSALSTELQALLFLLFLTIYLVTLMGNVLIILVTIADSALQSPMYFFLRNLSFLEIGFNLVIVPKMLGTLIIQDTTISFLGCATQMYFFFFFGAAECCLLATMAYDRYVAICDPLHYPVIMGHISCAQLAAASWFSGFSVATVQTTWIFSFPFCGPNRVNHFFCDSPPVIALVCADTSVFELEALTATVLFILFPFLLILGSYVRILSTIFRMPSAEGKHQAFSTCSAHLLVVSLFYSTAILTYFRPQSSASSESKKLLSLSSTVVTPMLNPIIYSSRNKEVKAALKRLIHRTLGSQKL
How it was run: as §1

[12] = biological target: T12, OR10A5 (Homo sapiens) (UniProt Q9H207)
T12 sequence (whole entry): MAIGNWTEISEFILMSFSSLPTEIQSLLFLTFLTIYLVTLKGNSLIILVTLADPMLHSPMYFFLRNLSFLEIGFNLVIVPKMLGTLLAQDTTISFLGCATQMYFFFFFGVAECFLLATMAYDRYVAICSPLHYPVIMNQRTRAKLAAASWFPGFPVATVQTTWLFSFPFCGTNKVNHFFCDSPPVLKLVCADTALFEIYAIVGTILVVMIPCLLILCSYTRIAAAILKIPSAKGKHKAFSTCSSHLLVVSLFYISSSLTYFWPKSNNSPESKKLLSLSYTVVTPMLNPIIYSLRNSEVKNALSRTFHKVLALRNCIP
How it was run: as §1

[13] = biological target: T13, OR10A6 (Homo sapiens) (UniProt Q8NH74)
T13 sequence (whole entry): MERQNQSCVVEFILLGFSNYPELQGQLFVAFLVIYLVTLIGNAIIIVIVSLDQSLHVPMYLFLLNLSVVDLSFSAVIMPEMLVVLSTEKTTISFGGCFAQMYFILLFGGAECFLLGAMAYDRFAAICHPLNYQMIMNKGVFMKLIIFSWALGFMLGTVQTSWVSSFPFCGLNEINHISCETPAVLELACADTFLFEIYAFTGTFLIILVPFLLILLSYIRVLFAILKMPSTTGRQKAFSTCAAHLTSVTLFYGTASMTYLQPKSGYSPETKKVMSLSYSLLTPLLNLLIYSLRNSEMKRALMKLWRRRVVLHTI
How it was run: as §1

[14] = biological target: T14, OR10A7 (Homo sapiens) (UniProt Q8NGE5)
T14 sequence (whole entry): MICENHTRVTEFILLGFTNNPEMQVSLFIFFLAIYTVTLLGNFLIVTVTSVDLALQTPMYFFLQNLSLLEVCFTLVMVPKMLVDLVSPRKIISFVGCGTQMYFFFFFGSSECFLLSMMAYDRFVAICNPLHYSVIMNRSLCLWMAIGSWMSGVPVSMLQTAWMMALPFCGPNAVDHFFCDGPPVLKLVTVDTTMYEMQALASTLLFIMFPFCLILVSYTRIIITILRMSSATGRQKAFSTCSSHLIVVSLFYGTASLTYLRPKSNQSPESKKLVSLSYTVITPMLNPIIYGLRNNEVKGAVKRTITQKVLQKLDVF
How it was run: as §1

[15] = biological target: T15, OR10AD1 (Homo sapiens) (UniProt Q8NGE0)
T15 sequence (whole entry): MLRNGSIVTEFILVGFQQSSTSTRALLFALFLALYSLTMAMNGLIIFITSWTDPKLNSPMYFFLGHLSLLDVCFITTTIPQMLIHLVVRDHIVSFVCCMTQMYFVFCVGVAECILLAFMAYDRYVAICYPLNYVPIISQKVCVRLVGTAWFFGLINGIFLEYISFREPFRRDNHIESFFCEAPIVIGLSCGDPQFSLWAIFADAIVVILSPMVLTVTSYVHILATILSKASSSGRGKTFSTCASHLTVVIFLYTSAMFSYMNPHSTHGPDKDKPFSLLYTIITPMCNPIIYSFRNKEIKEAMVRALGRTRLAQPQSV
How it was run: as §1

[16] = biological target: T16, OR10AG1 (Homo sapiens) (UniProt Q8NH19)
T16 sequence (whole entry): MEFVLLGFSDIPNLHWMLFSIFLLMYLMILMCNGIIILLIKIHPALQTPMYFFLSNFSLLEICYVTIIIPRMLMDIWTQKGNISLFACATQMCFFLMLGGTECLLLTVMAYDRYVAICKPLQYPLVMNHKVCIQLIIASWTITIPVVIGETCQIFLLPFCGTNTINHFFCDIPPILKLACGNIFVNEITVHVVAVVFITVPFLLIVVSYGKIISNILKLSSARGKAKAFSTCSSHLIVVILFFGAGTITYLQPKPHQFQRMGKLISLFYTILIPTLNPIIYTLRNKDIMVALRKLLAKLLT
How it was run: as §1

[17] = biological target: T17, OR10C1 (Homo sapiens) (UniProt Q96KK4)
T17 sequence (whole entry): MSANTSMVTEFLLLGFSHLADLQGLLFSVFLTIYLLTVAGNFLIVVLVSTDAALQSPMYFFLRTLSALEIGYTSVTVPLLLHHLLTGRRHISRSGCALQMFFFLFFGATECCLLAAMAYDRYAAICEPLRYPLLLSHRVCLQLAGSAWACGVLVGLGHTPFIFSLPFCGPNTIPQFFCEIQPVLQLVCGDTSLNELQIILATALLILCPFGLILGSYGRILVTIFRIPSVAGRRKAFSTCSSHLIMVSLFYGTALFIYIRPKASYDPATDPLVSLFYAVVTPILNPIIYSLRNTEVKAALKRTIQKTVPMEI
How it was run: as §1

[18] = biological target: T18, OR10D3 (Homo sapiens) (UniProt Q8NH80)
T18 sequence (whole entry): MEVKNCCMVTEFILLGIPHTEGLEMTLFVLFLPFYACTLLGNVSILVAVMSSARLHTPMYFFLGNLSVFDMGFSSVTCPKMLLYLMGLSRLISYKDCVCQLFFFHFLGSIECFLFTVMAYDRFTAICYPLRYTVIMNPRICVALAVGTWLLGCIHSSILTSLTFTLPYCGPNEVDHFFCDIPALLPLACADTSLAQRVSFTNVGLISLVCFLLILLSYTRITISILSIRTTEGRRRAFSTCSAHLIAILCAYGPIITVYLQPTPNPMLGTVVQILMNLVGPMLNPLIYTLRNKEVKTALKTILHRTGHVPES
How it was run: as §1

[19] = system: T19, O5AN1
T19 sequence (whole entry): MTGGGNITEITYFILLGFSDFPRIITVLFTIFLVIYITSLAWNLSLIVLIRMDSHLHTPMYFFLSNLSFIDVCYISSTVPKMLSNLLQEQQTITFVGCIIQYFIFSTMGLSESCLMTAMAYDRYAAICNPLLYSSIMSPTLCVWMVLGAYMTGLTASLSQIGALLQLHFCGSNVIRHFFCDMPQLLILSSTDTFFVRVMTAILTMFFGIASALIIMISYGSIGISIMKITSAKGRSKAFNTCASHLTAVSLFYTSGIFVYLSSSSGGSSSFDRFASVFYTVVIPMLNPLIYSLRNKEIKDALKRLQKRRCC
How it was run: as §1

Measured: odorant receptor agonist call;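 also: active if original authors judged signal statistically different from baseline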

Cc1cnc(C)c(C)n1
inactive: [1] | [2] | [3] | [4] | [5] | [6] | [7] | [8] | [9] | [10] | [11] | [12] | [13] | [14] | [15] | [16] | [17] | [18]

CCC(=O)OCC(C)(C)OC(C)C1CCCC(C)(C)C1 (configuration not stated)
inactive: [19]

CCC1OC(C)=C(O)C1=O (configuration not stated)
inactive: [1] | [2] | [3] | [4] | [5] | [6] | [7] | [8] | [9] | [10] | [11] | [12] | [13] | [14] | [15] | [16] | [17] | [18]
